Test results as given in ChEMBL document CHEMBL3585273, “Discovery of Tricyclic Clerodane Diterpenes as Sarco/Endoplasmic Reticulum Ca(2+)-ATPase Inhibitors and Structure-Activity Relationships” (J Nat Prod, 2015).

Tests used:
[1] = target: T1, Sarcoplasmic/endoplasmic reticulum calcium ATPase 1 (Oryctolagus cuniculus, UniProt P04191); experiment: Binding affinity to rabbit skeletal muscle SERCA1a preincubated for 5 mins followed by Mg-ATP addition measured over 6 mins by spectrophotometric analysis
How it was run: (§1)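 Rabbit skeletal muscle SR-purified SERCA1a (1 mg/mL) equilibrated in E2 state: 1 mM EGTA, 1 mM Mg2+, 10 mM Tes pH 7.5, 100 mM KCl. 10 μg protein plus compound (1.25–100 μM) preincubated 5 min at 23 °C in ATP-regenerating medium (0.1 mM Ca2+, 1 mM PEP, pyruvate kinase, lactate dehydrogenase, 0.175 mM NADH). Started with 5 mM Mg-ATP; A340 read over 6 min; three repeats.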

Sus scrofa = species on record: Sus scrofa; experiment: Inhibition of pig kidney outer medulla Na+,K+-ATPase at 50 uM relative to control
How it was run: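 Purified pig kidney outer medulla Na+,K+-ATPase membranes. Steady-state activity at 37 °C in 130 mM NaCl, 20 mM KCl, 4 mM MgCl2, 3 mM ATP, 20 mM histidine pH 7.4. Read-out is phosphate liberation, with 1 mM ouabain as the nonspecific ATPase blank. Compounds tested over 1–50 μM.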

[2] = target: T1, Sarcoplasmic/endoplasmic reticulum calcium ATPase 1; experiment: Binding affinity to rabbit hind leg muscle SERCA1a by pyruvate kinase and lactate dehydrogenase coupled assay; how it was run: as §1
[3] = Inhibition of Wistar rat stomach H+,K+-ATPase after 1 hr
CCRF-CEM = experiment: Cytotoxicity against human CCRF-CEM cells assessed as cell viability after 24 hrs by MTT assay; format: functional, cell-based
How it was run: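 Human acute lymphoblastic leukemia CCRF-CEM cells seeded at 4 × 10^4 cells/well and exposed 24 h to a range of compound concentrations. Viability read by MTT. Doxorubicin served as positive control and 0.1% DMSO as solvent control. IC50 derived by nonlinear regression. Data are means ± SD of three independent experiments.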

T1 sequence (P04191 whole entry): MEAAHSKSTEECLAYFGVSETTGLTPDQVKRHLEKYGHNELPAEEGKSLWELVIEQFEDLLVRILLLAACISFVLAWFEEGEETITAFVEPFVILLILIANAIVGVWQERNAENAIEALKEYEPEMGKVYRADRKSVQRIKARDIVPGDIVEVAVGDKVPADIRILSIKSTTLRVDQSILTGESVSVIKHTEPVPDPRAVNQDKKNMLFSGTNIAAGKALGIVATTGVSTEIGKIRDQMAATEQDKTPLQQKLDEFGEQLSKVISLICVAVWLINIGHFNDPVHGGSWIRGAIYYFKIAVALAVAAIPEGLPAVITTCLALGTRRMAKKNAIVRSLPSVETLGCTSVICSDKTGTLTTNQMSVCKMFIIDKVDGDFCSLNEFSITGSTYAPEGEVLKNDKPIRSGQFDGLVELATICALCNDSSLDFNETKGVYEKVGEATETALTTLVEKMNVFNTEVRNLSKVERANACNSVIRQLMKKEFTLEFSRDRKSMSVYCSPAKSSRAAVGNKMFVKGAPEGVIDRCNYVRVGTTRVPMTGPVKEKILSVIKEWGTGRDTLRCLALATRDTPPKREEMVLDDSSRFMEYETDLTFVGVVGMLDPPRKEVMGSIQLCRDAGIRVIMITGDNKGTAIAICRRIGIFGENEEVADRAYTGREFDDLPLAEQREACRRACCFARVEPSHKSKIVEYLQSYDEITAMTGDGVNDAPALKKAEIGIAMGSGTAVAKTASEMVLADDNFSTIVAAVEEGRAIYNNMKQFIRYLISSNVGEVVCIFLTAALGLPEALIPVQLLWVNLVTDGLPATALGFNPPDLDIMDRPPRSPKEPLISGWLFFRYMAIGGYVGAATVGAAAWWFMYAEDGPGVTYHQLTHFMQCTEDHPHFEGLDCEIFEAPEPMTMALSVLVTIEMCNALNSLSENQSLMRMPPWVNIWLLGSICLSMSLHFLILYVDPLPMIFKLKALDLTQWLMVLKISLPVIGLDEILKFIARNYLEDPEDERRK

Row | Compound | Kd [1] | IC50 (CCRF-CEM) | other results
1 | C=CC(=C)[C@H](O)C[C@]1(C)[C@H](C)C[C@H](OC(=O)CC(O)CCCCCCCCC)[C@@]23C(=C[C@H](O)C[C@@H]12)[C@@H](OC(C)=O)O[C@H]3OC(C)=O (stereo partly drawn) | 31.5 µM |  | 
2 | C=CC(=C)CC[C@]1(C)[C@H](C)C[C@H](OC(=O)CC(O)CCCCCCCCC)[C@@]23C(=C[C@H](O)C[C@@H]12)[C@@H](OC(C)=O)O[C@H]3OC(C)=O (stereo partly drawn) | 7.5 µM |  | inhibition (Sus scrofa): 26.3%
3 | C[C@H](C[C@H](O)[C@H]1OC1(C)C)C1=C2C[C@H](O)[C@H]3[C@@]4(C)CCC(=O)C(C)(C)[C@@H]4CC[C@]3(C)[C@@]2(C)CC1 [ALISOL B] |  |  | Kd [2]: 27 µM
4 | IVERMECTIN |  |  | IC50 [3]: 7.59 µM
5 | CC(=O)O[C@H]1O[C@@H](OC(C)=O)[C@]23C1=C[C@H](O)C[C@H]2[C@](C)(CCC1=CCOOC1)[C@H](C)C[C@@H]3OC(=O)/C=C/c1ccccc1 | 22.3 µM |  | 
6 | C=C/C(C)=C/C[C@]1(C)[C@H](C)C[C@H](OC(C)=O)[C@@]23C(=C[C@H](OC(=O)c4ccc(O)cc4)C[C@@H]12)[C@@H](OC(C)=O)O[C@H]3OC(C)=O | 20.1 µM | 1.2 µM | 
7 | C=C/C(C)=C/C[C@]1(C)[C@H](C)[C@@H](OC(=O)CCC)[C@H](O)[C@@]23C(=C[C@H](OC)C[C@@H]12)[C@@H](OC(=O)CCC)O[C@H]3OC(C)=O | 10.1 µM | 0.7 µM | inhibition (Sus scrofa): 4.41%
8 | C=C/C(C)=C/C[C@]1(C)[C@H](C)[C@@H](O)[C@H](O)[C@@]23C(=C[C@H](OC)C[C@@H]12)[C@@H](O)O[C@H]3O | > 100 µM | 4.3 µM | inhibition (Sus scrofa): 6.55%
9 | C=CC(=C)CC[C@]1(C)[C@H](C)C[C@H](OC(=O)/C=C/c2ccccc2)[C@@]23C(=C[C@H](O)C[C@@H]12)[C@@H](OC(C)=O)O[C@H]3OC(C)=O | 48.1 µM |  | 
10 | C[C@H]1O[C@@H](O[C@H]2CC[C@@]3(C)[C@@H](CC[C@]4(C)[C@@H]3C=C[C@]35OC[C@@]6(CCC(C)(C)C[C@H]63)[C@H](O)C[C@]54C)[C@]2(C)CO)[C@H](O)[C@@H](O[C@@H]2O[C@H](CO)[C@@H](O)[C@H](O)[C@H]2O)[C@@H]1O |  |  | Kd [2]: 50 µM
11 | C=CC(=C)CC[C@]1(C)[C@H](C)CC[C@@]23C(C[C@H](OC(C)=O)C[C@@H]12)[C@@H](OC(C)=O)O[C@H]3OC(C)=O (stereo partly drawn) | 103 µM | 12 µM | 
12 | C=C/C(C)=C/C[C@]1(C)[C@H](C)CC[C@@]23C(=CC(=O)C[C@@H]12)[C@@H](OC(C)=O)O[C@H]3OC(C)=O | 96.5 µM |  | 
13 | C=C/C(C)=C/C[C@]1(C)[C@H](C)C[C@H](O)[C@@]23C(=C[C@H](OC(=O)c4ccc(O)cc4)C[C@@H]12)[C@@H](OC(C)=O)O[C@H]3OC(C)=O [CASEARBORIN D] | 2 µM | 1.1 µM | inhibition (Sus scrofa): 23.8%
14 | C=CC(=C)CC[C@]1(C)[C@H](C)C[C@H](O)[C@@]23C(=C[C@@H](OC(=O)/C=C/c4ccccc4)C[C@@H]12)[C@@H](OC(C)=O)O[C@H]3OC(C)=O | 32.1 µM |  | 
